Source: ChEMBL document CHEMBL4177648, “Benzofuran-dihydropyridine hybrids: A new class of potential bone anabolic agents” (Bioorg Med Chem, 2017)
The source made the active and inactive calls. No cut-off for these calls is given here.

Key:
[1] = system: Rattus norvegicus; experiment: Osteogenic activity in Sprague-Dawley rat drill-hole fracture model assessed as increase in trabecular number at 10 mg/kg/day for 14 consecutive days by micro CT-scan analysis; assay type: functional, organism-based
Summary of the method: (§1)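 Adult female Sprague-Dawley rats (200 ± 20 g, 12 weeks) under ketamine/xylazine anaesthesia received a 0.8 mm drill-hole defect in the femoral diaphysis, 2 cm above the knee. Dosing was oral at 10 mg·kg⁻¹·day⁻¹, or gum acacia vehicle, for 14 days starting the next day. The defect was scanned by micro-CT at 18 µm voxel and 70 kV; n=6/group.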

[2] = system: Rattus norvegicus; experiment: Osteogenic activity in Sprague-Dawley rat drill-hole fracture model assessed as enhanced callus regeneration of femur bone at 10 mg/kg/day by calcein labeling based confocal microscopic method; assay type: functional
Summary of the method: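 Drill-hole femur defect in female Sprague-Dawley rats with oral dosing at 10 mg·kg⁻¹·day⁻¹ for 14 days. Calcein (20 mg/kg i.p.) was given 2 days before autopsy. Acrylic-embedded 50 µm bone sections were imaged by confocal microscopy, and mean calcein intensity per pixel was quantified at the defect; n=6/group.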

[3] = system: Calvarial osteoblast; experiment: Induction of mineralization in rat calvarial osteoblasts at 0.1 nM to 10 nM after 21 days by Alizarin-red dye based assay; assay type: functional, cell-based
Summary of the method: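 Rat pup calvarial osteoblasts were seeded at 1×10^4 cells/well in differentiation medium with compound. Medium was changed every other day for 21 days. Cells were fixed in 4% paraformaldehyde and stained with 40 mM Alizarin red (pH 4.5). Stain was extracted with 10% acetic acid, heated to 85 °C, and neutralised with NH4OH. Absorbance was read at 405 nm.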

[4] = system: Rattus norvegicus; experiment: Osteogenic activity in Sprague-Dawley rat drill-hole fracture model assessed as enhanced callus regeneration of femur bone at 10 mg/kg/day by H and E staining-based analysis; assay type: functional, organism-based
Summary of the method: (§2)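 Drill-hole femur defect in female Sprague-Dawley rats with oral dosing at 10 mg·kg⁻¹·day⁻¹ or gum acacia vehicle for 14 days. Bones were decalcified in EDTA and the callus at the defect site was stained with H&E; n=6/group.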

[5] = system: Calvarial osteoblast; experiment: Anabolic activity in rat calvarial osteoblasts assessed as induction of alkaline phosphatase activity at 1 pM after 48 hrs in presence of beta-glycerophosphate and ascorbic acid by p-nitrophenyl phosphate substrate based assay (reference value: 1 to 1.21); assay type: functional
[6] = system: Calvarial osteoblast; experiment: Cytotoxicity against rat calvarial osteoblasts at 100 uM after 48 hrs by MTT assay; assay type: cell-based
Summary of the method: (§3)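 Primary osteoblasts from calvaria of 1–2-day-old rat pups, released by sequential dispase/collagenase P digestion and grown in α-MEM with 10% FCS to 70–80% confluence. Seeded at 2000 cells/well and treated with 1 pM to 100 µM for 48 h in differentiation medium (10 mM β-glycerophosphate, 50 µg/mL ascorbic acid). Viability read by MTT against untreated control; n=8, mean ± SEM.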

[7] = system: Rattus norvegicus; experiment: Upregulation of Bmp2 mRNA in rat pup calvarial tissue at >10 mg/kg/day administered subcutaneously for 3 consecutive days by qRT-PCR analysis; assay type: functional, organism-based
Summary of the method: (§4)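 Rat pups received subcutaneous injections at the calvarial skull site of 0.1, 0.5, 1.0, 5.0, 10 or 20 mg·kg⁻¹·day⁻¹, or normal-saline vehicle, for 3 consecutive days. Calvaria were then collected, RNA was isolated with TRIzol, and Runx2 and Bmp2 were measured by qRT-PCR; n=5, mean ± SEM.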

[8] = system: Rattus norvegicus; experiment: Upregulation of Bmp2 mRNA in rat pup calvarial tissue at 1 to 10 mg/kg/day administered subcutaneously for 3 consecutive days by qRT-PCR analysis; assay type: functional, organism-based; summary of the method: as §4
[9] = system: Calvarial osteoblast; experiment: Upregulation of ALP mRNA levels in rat calvarial osteoblasts at 100 pM after 48 hrs by qRT-PCR analysis relative to control; assay type: functional
Summary of the method: (§5)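 Rat pup calvarial osteoblasts were treated for 48 h with compound. Total RNA was extracted with TRIzol and checked by A260 and A260/A280. qRT-PCR used 45 cycles (94 °C, 62 °C, 72 °C steps) and was normalised to GAPDH. Fold change is over untreated cells; n=5, mean ± SEM.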

[10] = system: Calvarial osteoblast; experiment: Anabolic activity in rat calvarial osteoblasts assessed as induction of alkaline phosphatase activity at 100 uM after 48 hrs in presence of beta-glycerophosphate and ascorbic acid by p-nitrophenyl phosphate substrate based assay (reference value: 1 to 1.21); assay type: functional
[11] = system: Calvarial osteoblast; experiment: Upregulation of Col1 mRNA levels in rat calvarial osteoblasts at 10 nM after 48 hrs by qRT-PCR analysis relative to control; assay type: functional; summary of the method: as §5
[12] = system: Calvarial osteoblast; experiment: Upregulation of Runx2 mRNA levels in rat calvarial osteoblasts at 10 nM after 48 hrs by qRT-PCR analysis relative to control; assay type: functional; summary of the method: as §5
[13] = system: Calvarial osteoblast; experiment: Upregulation of BMP2 expression levels in rat calvarial osteoblasts at 100 pM after 48 hrs by Western blot analysis; assay type: functional, cell-based
[14] = system: Calvarial osteoblast; experiment: Anabolic activity in rat calvarial osteoblasts assessed as induction of alkaline phosphatase activity at 10 nM after 48 hrs in presence of beta-glycerophosphate and ascorbic acid by p-nitrophenyl phosphate substrate based assay (reference value: 1 to 1.21); assay type: functional
[15] = system: Calvarial osteoblast; experiment: Upregulation of COL1 expression levels in rat calvarial osteoblasts at 100 pM after 48 hrs by Western blot analysis; assay type: functional, cell-based
[16] = system: Rattus norvegicus; experiment: Osteogenic activity in Sprague-Dawley rat drill-hole fracture model assessed as increase in trabecular thickness at 10 mg/kg/day for 14 consecutive days by micro CT-scan analysis; assay type: functional, organism-based; summary of the method: as §1
[17] = system: Calvarial osteoblast; experiment: Cytotoxicity against rat calvarial osteoblasts at 0.000001 uM to 1 uM after 48 hrs by MTT assay; assay type: cell-based; conditions: 1 pM; summary of the method: as §3
[18] = system: Rattus norvegicus; experiment: Hepatotoxicity in Sprague-Dawley rat drill-hole fracture model assessed as morphological alterations at 10 mg/kg, po qd for 14 days by haematoxylin and eosin staining-based microscopic analysis; assay type: toxicity, organism-based; conditions: in vivo, 336 h
Summary of the method: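 From the next day they were dosed orally for 14 days, 6 per group, with vehicle gum acacia in water. Livers were collected at the end, cut into 5 µm paraffin sections, dewaxed, stained with H&E and examined by light microscopy.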

[19] = system: Calvarial osteoblast; experiment: Anabolic activity in rat calvarial osteoblasts assessed as induction of alkaline phosphatase activity after 48 hrs in presence of beta-glycerophosphate and ascorbic acid by p-nitrophenyl phosphate substrate based assay; assay type: functional, cell-based
[20] = system: Rattus norvegicus; experiment: Osteogenic activity in Sprague-Dawley rat drill-hole fracture model assessed as increase in Bmp2 expression levels at 10 mg/kg/day by qRT-PCR analysis; assay type: functional, organism-based
[21] = system: Calvarial osteoblast; experiment: Upregulation of Bmp2 mRNA levels in rat calvarial osteoblasts at 100 pM after 48 hrs by qRT-PCR analysis relative to control; assay type: functional; summary of the method: as §5
[22] = system: Calvarial osteoblast; experiment: Upregulation of Bmp2 expression levels in rat calvarial osteoblasts at 100 pM after 48 hrs by ELISA; assay type: functional, cell-based
Summary of the method: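 Calvarial osteoblasts were seeded at 5×10^3 cells/well and treated 48 h at 100 pM in α-MEM with 1% charcoal-stripped FCS. BMP2 in the culture supernatant was measured by sandwich ELISA, with OD read at 450 nm.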

[23] = system: Calvarial osteoblast; experiment: Upregulation of Runx2 mRNA levels in rat calvarial osteoblasts at 100 pM after 48 hrs by qRT-PCR analysis relative to control; assay type: functional; summary of the method: as §5
[24] = system: Rattus norvegicus; experiment: Osteogenic activity in Sprague-Dawley rat drill-hole fracture model assessed as increase in connection density at 10 mg/kg/day for 14 consecutive days by micro CT-scan analysis; assay type: functional, organism-based; summary of the method: as §1
[25] = system: Rattus norvegicus; experiment: Osteogenic activity in Sprague-Dawley rat drill-hole fracture model assessed as increase in mineral deposition at 10 mg/kg/day by calcein labeling-based confocal microscopy analysis
[26] = system: Rattus norvegicus; experiment: Upregulation of Runx2 mRNA in rat pup calvarial tissue at >10 mg/kg/day administered subcutaneously for 3 consecutive days by qRT-PCR analysis; assay type: functional, organism-based; summary of the method: as §4
[27] = system: Calvarial osteoblast; experiment: Upregulation of Osx mRNA levels in rat calvarial osteoblasts at 100 pM after 48 hrs by qRT-PCR analysis relative to control; assay type: functional; summary of the method: as §5
[28] = system: Rattus norvegicus; experiment: Osteogenic activity in Sprague-Dawley rat drill-hole fracture model assessed as increase in bone volume/trabecular volume at 10 mg/kg/day for 14 consecutive days by micro CT-scan analysis; assay type: functional, organism-based; summary of the method: as §1
[29] = system: Calvarial osteoblast; experiment: Upregulation of Bmp2 mRNA levels in rat calvarial osteoblasts at 10 nM after 48 hrs by qRT-PCR analysis relative to control; assay type: functional; summary of the method: as §5
[30] = system: Calvarial osteoblast; experiment: Anabolic activity in rat calvarial osteoblasts assessed as induction of alkaline phosphatase activity at 100 pM after 48 hrs in presence of beta-glycerophosphate and ascorbic acid by p-nitrophenyl phosphate substrate based assay (reference value: 1 to 1.21); assay type: functional
[31] = system: Calvarial osteoblast; experiment: Anabolic activity in rat calvarial osteoblasts assessed as induction of alkaline phosphatase activity at 1 uM after 48 hrs in presence of beta-glycerophosphate and ascorbic acid by p-nitrophenyl phosphate substrate based assay (reference value: 1 to 1.21); assay type: functional
[32] = system: Calvarial osteoblast; experiment: Upregulation of RUNX2 expression levels in rat calvarial osteoblasts at 100 pM after 48 hrs by Western blot analysis; assay type: functional, cell-based
[33] = system: Rattus norvegicus; experiment: Osteogenic activity in Sprague-Dawley rat drill-hole fracture model assessed as bone formation at 10 mg/kg/day by H and E staining-based analysis relative to control; assay type: functional, organism-based; summary of the method: as §2
[34] = system: Rattus norvegicus; experiment: Upregulation of Runx2 mRNA in rat pup calvarial tissue at 1 to 10 mg/kg/day administered subcutaneously for 3 consecutive days by qRT-PCR analysis; assay type: functional, organism-based; summary of the method: as §4
[35] = system: Calvarial osteoblast; experiment: Upregulation of Col1 mRNA levels in rat calvarial osteoblasts at 100 pM after 48 hrs by qRT-PCR analysis relative to control; assay type: functional; summary of the method: as §5

## CCOC(=O)C1=C(C)NC2=C(C(=O)CCC2)C1c1cc(C(C)CC)c2oc(C(=O)c3ccc(C)cc3)cc2c1 (stereo not given)
[1]
  Activity: Active
[2]
  Activity: 40%
[3]
  Activity: Active
[4]
  Activity: Active
[5]
  OD: 1.14
[6]
  Activity: Toxic
[7]
  Activity: inactive
[8]
  Activity: Active
[9]
  fold change (FC): 4.5
[10]
  OD: 0.36
[11]
  fold change (FC): 3.7
[12]
  fold change (FC): 3.4
[13]
  Activity: Active
[14]
  OD: 1.19
[15]
  Activity: Active
[16]
  Activity: Active
[17]
  Activity: Non-Toxic
[18]
  Activity: Non-Toxic
[19]
  EC50: 0.1 nM
[20]
  Activity: Active
[21]
  fold change (FC): 4.5
[22]
  Activity: Active
[23]
  fold change (FC): 3.9
[24]
  Activity: Active
[25]
  Activity: Active
[26]
  Activity: inactive
[27]
  fold change (FC): 3.7
[28]
  Activity: Active
[29]
  fold change (FC): 3.1
[30]
  OD: 1.32
[31]
  OD: 1.16
[32]
  Activity: Active
[33]
  Activity: Active
[34]
  Activity: Active
[35]
  fold change (FC): 5
